Assays:
[1] = system: Trypanosoma cruzi; assay: Antitrypanosomal activity against Trypanosoma cruzi Tulahuen 2 epimastigotes assessed as growth inhibition at 25 uM after 5 days relative to control; assay type: functional; conditions: Tulahuen 2, 120 h, read-out: GI
Method in brief: (§1)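 Epimastigotes grown axenically at 28 °C in BHI-tryptose + 5% FBS; a 10-day stationary culture was inoculated to 1 × 10⁶ cells/mL. Drug added from DMSO stock, final DMSO ≤0.4%, vehicle control. A600 read daily. PGI on day 5 corrects for day-0 absorbance, relative to control. […] Three independent experiments.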

[2] = system: Trypanosoma cruzi; assay: Antitrypanosomal activity against Trypanosoma cruzi Tulahuen 2 epimastigotes assessed as growth inhibition after 5 days; assay type: functional; conditions: Tulahuen 2, 120 h, read-out: ID50; method in brief: as §1
[3] = Cytotoxicity against mouse J774 cells; assay type: cell-based; conditions: read-out: ID50 (the source's name)
[4] = Selectivity index, ratio of ID50 for mouse J774 cells to ID50 for Trypanosoma cruzi Tulahuen 2 epimastigotes; assay type: toxicity, cell-based; conditions: J774 cells versus Trypanosoma cruzi Tulahuen 2 epimastigotes, read-out: Selectivity Index
[5] = system: Leishmania braziliensis; assay: Antileishmanial activity against Leishmania braziliensis MHOM/BR/00/LTB300 promastigotes assessed as cell death after 2 days by MTT assay; assay type: functional; conditions: MHOM/BR/00/LTB300, 48 h, read-out: ID50 (the source's name)
Method in brief: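 Parasites in exponential growth, in BHI-tryptose + 5% FBS for T. cruzi or RPMI + 5% FBS for L. braziliensis, 28 °C, 24-well plates. Compounds in DMSO; miltefosine in ethanol. 2-day exposure, two PBS-glucose (5.5 mM) washes, then MTT 0.4 mg/mL for 4 h at 28 °C. SDS-isopropanol lysis, OD read. Triplicates, six growth controls.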

IC50 [2] | Compound | inhibition of growth at 25 µM [1] | CC50 [3] | selectivity ratio [4] | IC50 [5]
2.5 µM | O=C(c1ccc(Cl)cc1)c1c(C(F)(F)F)[n+]([O-])c2cc(F)c(F)cc2[n+]1[O-] | 100% | – | – | –
1.4 µM | O=C(c1cccc2ccccc12)c1c(C(F)(F)F)[n+]([O-])c2ccccc2[n+]1[O-] | 100% | 7.92 µM | 5.5 | –
3 µM | O=C(c1ccccc1)c1c(C(F)(F)F)[n+]([O-])c2cc(Cl)ccc2[n+]1[O-] | 90% | – | – | –
12.5 µM | CCOC(=O)c1c(-c2ccccc2)[n+]([O-])c2cc(Cl)ccc2[n+]1[O-] | 88% | – | – | –
3 µM | CC(=O)c1c(C(F)(F)F)[n+]([O-])c2ccccc2[n+]1[O-] | 100% | 8.55 µM | 2.8 | –
1.1 µM | O=C(c1cccs1)c1c(C(F)(F)F)[n+]([O-])c2ccccc2[n+]1[O-] | 100% | 4.69 µM | 4.3 | –
5 µM | O=C(c1ccco1)c1c(C(F)(F)F)[n+]([O-])c2cc(C(F)(F)F)ccc2[n+]1[O-] | 100% | – | – | –
1.4 µM | Cc1cc2c(cc1C)[n+]([O-])c(C(F)(F)F)c(C(=O)c1ccccc1)[n+]2[O-] | 72% | – | – | –
11.8 µM | Cc1c(C(=O)c2ccccc2)[n+]([O-])c2cc(Cl)c(Cl)cc2[n+]1[O-] | 91% | – | – | –
4.7 µM | O=C(c1ccccc1)c1c(C(F)F)[n+]([O-])c2cc(Cl)c(Cl)cc2[n+]1[O-] | 100% | – | – | –
25 µM | Cc1ccc2c(c1)[n+]([O-])c(C(F)F)c(C(=O)c1ccccc1)[n+]2[O-] | 50.8% | – | – | –
2.4 µM | O=C(c1ccco1)c1c(C(F)(F)F)[n+]([O-])c2ccccc2[n+]1[O-] | 100% | 7.13 µM | 3 | –
2.5 µM | O=C(c1ccco1)c1c(C(F)(F)F)[n+]([O-])c2cc(F)c(F)cc2[n+]1[O-] | 100% | – | – | –
2.4 µM | O=C(c1ccccc1)c1c(C(F)(F)F)[n+]([O-])c2cc(Cl)c(Cl)cc2[n+]1[O-] | 100% | – | – | –
3.9 µM | O=C(c1cccc2ccccc12)c1c(C(F)(F)F)[n+]([O-])c2cc(F)c(F)cc2[n+]1[O-] | 100% | – | – | –
1.4 µM | CC(C)C(=O)c1c(C(F)(F)F)[n+]([O-])c2cc(Cl)c(Cl)cc2[n+]1[O-] | 100% | – | – | –
0.76 µM | O=C(c1c(C(F)(F)F)[n+]([O-])c2ccccc2[n+]1[O-])N1CCN(c2ccccc2)CC1 | 100% | 9.51 µM | 12.5 | –
6.4 µM | O=C(c1ccccc1)c1c(C(F)F)[n+]([O-])c2cc(Cl)ccc2[n+]1[O-] | 100% | – | – | –
4.9 µM | CC(C)(C)C(=O)c1c(C(F)(F)F)[n+]([O-])c2cc(F)c(F)cc2[n+]1[O-] | 100% | 16.2 µM | < 0.6 | –
2.8 µM | O=C(c1cccs1)c1c(C(F)(F)F)[n+]([O-])c2cc(F)c(F)cc2[n+]1[O-] | 100% | – | – | –
6.3 µM | O=C(c1ccccc1)c1c(C(F)F)[n+]([O-])c2cc(F)ccc2[n+]1[O-] | 100% | – | – | –
4.8 µM | O=C(c1ccco1)c1c(C(F)(F)F)[n+]([O-])c2ccc(C(F)(F)F)cc2[n+]1[O-] | 100% | – | – | –
0.5 µM | CCC(=O)c1c(C(F)(F)F)[n+]([O-])c2cc(F)c(F)cc2[n+]1[O-] | 100% | – | – | –
1.3 µM | Cc1ccc2c(c1)[n+]([O-])c(C(F)(F)F)c(C(=O)c1ccccc1)[n+]2[O-] | 99% | – | – | –
0.78 µM | CCC(=O)c1c(C(F)(F)F)[n+]([O-])c2cc(Cl)c(Cl)cc2[n+]1[O-] | 100% | – | – | –
10 µM | COc1ccc2c(c1)[n+]([O-])c(C(F)F)c(C(=O)c1ccccc1)[n+]2[O-] | 100% | – | – | –
> 2.5 µM | CC(C)C(=O)c1c(C(F)(F)F)[n+]([O-])c2ccccc2[n+]1[O-] | 100% | – | – | –
3.5 µM | COc1ccc2c(c1)[n+]([O-])c(C(F)(F)F)c(C(=O)c1ccccc1)[n+]2[O-] | 98% | – | – | –
1.6 µM | O=C(c1ccc(Cl)cc1)c1c(C(F)(F)F)[n+]([O-])c2ccccc2[n+]1[O-] | 100% | 8.5 µM | 5.3 | –
0.79 µM | O=C(c1c(C(F)(F)F)[n+]([O-])c2ccccc2[n+]1[O-])N1CCN(c2ccc(Cl)cc2)CC1 | 100% | 8.25 µM | 10.4 | –

The remaining lines, values behind:

Compound | IC50 [2] | inhibition of growth at 25 µM [1] | CC50 [3] | selectivity ratio [4] | IC50 [5]
Cc1c(C(=O)Nc2ccccc2)[n+]([O-])c2cc(Cl)c(Cl)cc2[n+]1[O-] | – | 61% | – | – | –
Cc1c(Cc2ccccc2)[n+]([O-])c2ccc(Cl)cc2[n+]1[O-] | – | 0% | – | – | –
CCOC(=O)c1c(C)[n+]([O-])c2cc(C)c(C)cc2[n+]1[O-] | – | 1% | – | – | –
CCOC(=O)c1c(-c2ccccc2)[n+]([O-])c2cc(F)c(F)cc2[n+]1[O-] | 3.3 µM | 100% | – | – | –
Cc1ccc2c(c1)[n+]([O-])c(C)c(C(=O)c1ccccc1)[n+]2[O-] | – | 8% | – | – | –
CC(C)(C)C(=O)c1c(C(F)(F)F)[n+]([O-])c2ccccc2[n+]1[O-] | – | 26% | 8.7 µM | < 0.3 | –
Cc1c(C(=O)c2ccccc2)[n+]([O-])c2ccc(Cl)cc2[n+]1[O-] | – | 33% | – | – | –
Cc1cc2c(cc1C)[n+]([O-])c(C(=O)c1ccccc1)c(C)[n+]2[O-] | – | 3% | – | – | –
Cc1c(Cc2ccccc2)[n+]([O-])c2ccccc2[n+]1[O-] | – | 0% | – | – | –
CC(C)(C)C(=O)c1nc2ccccc2nc1C(F)(F)F | – | 43% | – | – | –
Cc1cc2c(cc1C)[n+]([O-])c(C(=O)Nc1ccccc1)c(C)[n+]2[O-] | – | 16% | – | – | –
CCOC(=O)c1c(-c2ccccc2)[n+]([O-])c2cc(C)c(C)cc2[n+]1[O-] | – | 0% | – | – | –
Cc1ccccc1NC(=O)c1c(C)[n+]([O-])c2ccccc2[n+]1[O-] | – | 21% | – | – | –
CC(C)C(=O)c1c(C(F)(F)F)[n+]([O-])c2cc(F)c(F)cc2[n+]1[O-] | – | 23.6% | 11.5 µM | < 0.5 | –
O=C(c1ccccc1)c1c(C(F)F)[n+]([O-])c2ccccc2[n+]1[O-] | – | 35.8% | – | – | –
CC(=O)c1c(C)[n+]([O-])c2cc(Cl)c(Cl)cc2[n+]1[O-] | 18.4 µM | 60% | – | – | –
Cc1cc2c(cc1C)[n+]([O-])c(C(=O)NC(C)(C)C)c(C)[n+]2[O-] | – | 0% | – | – | –

Compound | IC50 [2] | inhibition of growth at 25 µM [1] | CC50 [3] | selectivity ratio [4] | IC50 [5]
Cc1c(C(=O)NC(C)(C)C)[n+]([O-])c2cc(Cl)c(Cl)cc2[n+]1[O-] | – | 28% | – | – | –
O=C(c1ccccc1)c1nc2ccccc2nc1C(F)(F)F | – | 49% | – | – | –
Cc1cc2c(cc1C)[n+]([O-])c(C(=O)Nc1ccccc1C)c(C)[n+]2[O-] | – | 12% | – | – | –
CC(=O)c1c(C)[n+]([O-])c2ccccc2[n+]1[O-] [MEQUINDOX] | – | 29% | – | – | –
CCOC(=O)c1c(C)[n+]([O-])c2cc(Cl)c(Cl)cc2[n+]1[O-] | – | 32% | – | – | –
Cc1cc2c(cc1C)[n+]([O-])c(Cc1ccccc1)c(C)[n+]2[O-] | – | 0% | – | – | –
Cc1c(Cc2ccccc2)[n+]([O-])c2cc(Cl)c(Cl)cc2[n+]1[O-] | – | 24% | – | – | –
CC(=O)c1c(C)[n+]([O-])c2cc(C)c(C)cc2[n+]1[O-] | – | 2% | – | – | –
CCOC(=O)c1c(-c2ccccc2)[n+]([O-])c2cc(C)ccc2[n+]1[O-] | – | 13% | – | – | –
Cc1c(C(=O)c2ccccc2)[n+]([O-])c2ccccc2[n+]1[O-] | – | 19% | – | – | –
COC(=O)c1c(C)[n+]([O-])c2cc(C)c(C)cc2[n+]1[O-] | – | 10% | – | – | –
Cc1ccccc1NC(=O)c1c(C)[n+]([O-])c2cc(Cl)c(Cl)cc2[n+]1[O-] | – | 49% | – | – | –
CCOC(=O)c1c(-c2ccccc2)[n+]([O-])c2cc(OC)ccc2[n+]1[O-] | – | 0% | – | – | –
COc1ccc2c(c1)[n+]([O-])c(C)c(C(=O)c1ccccc1)[n+]2[O-] | – | 9% | – | – | –
COC(=O)c1c(C)[n+]([O-])c2cc(Cl)c(Cl)cc2[n+]1[O-] | – | 66% | – | – | –
CCCCCCCCCCCCCCCCOP(=O)([O-])OCC[N+](C)(C)C [MILTEFOSINE] | – | – | – | – | 9 µM
CCOC(=O)c1c(-c2ccccc2)[n+]([O-])c2ccccc2[n+]1[O-] | – | 29% | – | – | –

Reference: ChEMBL document CHEMBL1773052, “3-Trifluoromethylquinoxaline N,N'-dioxides as anti-trypanosomatid agents. Identification of optimal anti-T. cruzi agents and mechanism of action studies” (J Med Chem, 2011)
